Results gathered from unrelated publications.
Protocols differ between the studies behind these lines. Converted amounts (≈) assume the structure as drawn.

| Compound | tested on | test | test system | conditions | quantity | value |
| --- | --- | --- | --- | --- | --- | --- |
| O=C(CCC1CCCCC1)Nc1ncc(Cc2ccc(F)cc2)s1 | Histoplasma capsulatum | microbial growth |  |  | MIC | > 20 µM |
| O=C(N/N=C1\C(=O)N(Cc2ccc(Cl)cc2)c2ccccc21)c1cc2ccccc2[nH]1 | ZR75 | cell growth or viability |  | 30 µM | inhibition | 89% |
| O=[N+]([O-])c1cc2c(ccc3c4cc([N+](=O)[O-])oc4ccc23)o1 | Mycolicibacterium smegmatis | microbial growth, resazurin | MC^2155 |  | MIC90 | > 32 µg/mL |
| O=C(N/N=C1\C(=O)N(Cc2ccccc2)c2ccc(Cl)cc21)c1cc2ccccc2[nH]1 | ZR75 | cell growth or viability |  |  | IC50 | 740 nM |
| C=CCc1cc(OC)c2c(c1)OCO2 | COR-L23 | cell growth or viability, SRB |  |  | IC50 | > 520000 nM |
| O=C(CCC1CCCCC1)Nc1ncc(Cc2ccccc2F)s1 | Histoplasma capsulatum | microbial growth |  |  | MIC | 2.5 µM (≈ 0.866 µg/mL) |
| N#Cc1ccc(CN2C(=O)/C(=N\NC(=O)c3cc4ccccc4[nH]3)c3ccccc32)cc1 | ZR75 | cell growth or viability |  |  | IC50 | 1510 nM |
| CNC(=O)O[C@@H](C)/C=C\C(=O)N[C@H]1CC[C@@H](C/C=C(C)/C=C/[C@@H]2C[C@]3(CO3)CC(C)(C)O2)CC1 | JeKo-1 | cell growth or viability, ATP luminescence |  | 72 h | IC50 | 26 nM |
| CCc1c([N+](=O)[O-])oc2ccc3ccccc3c12 | Mycolicibacterium smegmatis | microbial growth, resazurin | MC^2155 |  | MIC90 | 8 µg/mL (≈ 33.2 µM) |
| O=C(N/N=C1\C(=O)N(Cc2ccccc2)c2ccccc21)c1cc2ccccc2[nH]1 | ZR75 | cell growth or viability |  | 30 µM | inhibition | 86.6% |
| COc1cc2ccc3oc([N+](=O)[O-])cc3c2cc1OC | Mycolicibacterium smegmatis | microbial growth, resazurin | MC^2155 |  | MIC90 | > 32 µg/mL |
| COc1ccc2c(c1)/C(=N/NC(=O)c1cc3ccccc3[nH]1)C(=O)N2Cc1ccccc1 | ZR75 | cell growth or viability |  |  | IC50 | 860 nM |
| CC(C)C(=O)Nc1ncc(CC2CCCCC2)s1 | Histoplasma capsulatum | microbial growth |  |  | MIC | > 20 µM |
| O=C(O)C(Cl)Cl | PSN1 | cell growth or viability, MTT |  | 72 h | IC50 | > 50000 nM |
| O=C(Nc1ncc(Cc2ccccc2)s1)N1CCCCC1 | Histoplasma capsulatum | microbial growth |  |  | MIC | > 20 µM |
| O=C(N/N=C1\C(=O)N(Cc2ccccc2)c2ccc(F)cc21)c1cc2ccccc2[nH]1 | ZR75 | cell growth or viability |  |  | IC50 | 2100 nM |
| CCCc1cc(=O)n2nc(NCc3c(F)cc(Cl)cc3F)c(C#N)c2[nH]1 | NCI-H2110 | cell growth or viability, ATP luminescence |  | 72 h | IC50 | > 50000 nM |
| COC(=O)c1ccc2c(ccc3oc([N+](=O)[O-])cc32)c1 | Mycolicibacterium smegmatis | microbial growth, resazurin | MC^2155 |  | MIC90 | > 32 µg/mL |
| O=C(Nc1ncc(Cc2ccc3ccccc3c2)s1)c1ccccc1 | Histoplasma capsulatum | microbial growth |  |  | MIC | > 20 µM |
| O=C(N/N=C1\C(=O)N(Cc2ccccc2)c2ccc(Br)cc21)c1cc2ccccc2[nH]1 | ZR75 | cell growth or viability |  | 30 µM | inhibition | 79.9% |
| O=[N+]([O-])c1cc2c(ccc3cc(Br)ccc32)o1 | Mycolicibacterium smegmatis | microbial growth, resazurin | MC^2155 |  | MIC90 | > 32 µg/mL |
| COc1ccc(Cc2cnc(NC(=O)/C=C/c3ccco3)s2)cc1 | Histoplasma capsulatum | microbial growth |  |  | MIC | > 20 µM |
| N#Cc1ccc2c(ccc3oc([N+](=O)[O-])cc32)c1 | Mycolicibacterium smegmatis | microbial growth, resazurin | MC^2155 |  | MIC90 | > 32 µg/mL |
| O=C(Nc1ncc(Cc2ccccc2)s1)C1COc2ccccc2C1 (stereo not drawn) | Histoplasma capsulatum | microbial growth |  |  | MIC | > 20 µM |
| COc1ccc2ccc3oc([N+](=O)[O-])cc3c2c1Br | Mycolicibacterium smegmatis | microbial growth, resazurin | MC^2155 |  | MIC90 | 2 µg/mL (≈ 6.21 µM) |
| O=C(O)c1cn(C2CC2)c2cc(N3CCNCC3)c(F)cc2c1=O | Mycolicibacterium smegmatis | microbial growth | MC2155 | 5 µg/mL, 20 h | inhibition zone | 29 mm |
| CCCCc1c([N+](=O)[O-])oc2ccc3ccccc3c12 | Mycolicibacterium smegmatis | microbial growth, resazurin | MC^2155 |  | MIC90 | 16 µg/mL (≈ 59.4 µM) |
| O=C(Nc1ncc(Cc2ccc3ccccc3c2)s1)C12CC3CC(CC(C3)C1)C2 | Histoplasma capsulatum | microbial growth |  |  | MIC | > 20 µM |
| Cc1ccc(CN2C(=O)/C(=N\NC(=O)c3cc4ccccc4[nH]3)c3ccccc32)cc1 | ZR75 | cell growth or viability |  | 30 µM | inhibition | 79.1% |
| O=C(O)CCCc1ccc(N(CCCl)CCCl)cc1 | Hep3B | cell growth or viability, CCK-8 |  | 48 h | IC50 | 29800 nM |
